Data set [1] in a line: Inhibition of [3H]dofetilide binding to guinea pig cardiac potassium (K+) channels. Set-up: species or system Cavia porcellus. The method in brief: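 Radioligand binding of [3H]dofetilide to guinea pig cardiac myocytes, run by a previously published method. The IC50 is reported as the mean of at least two determinations.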
Data set [2] concerns the target T1, Potassium voltage-gated channel subfamily A member 3 (Homo sapiens, UniProt P22001). Kind of data set: Concentration inhibiting [125I]ChTX (charybdotoxin) binding to N-type potassium channel.
Data set [3] addresses T1, Potassium voltage-gated channel subfamily A member 3. In words: Inhibition of outward potassium currents (IKn) in human T-lymphocyte N-type potassium channels. In kind it is functional. A digest of the protocol:
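Whole-cell patch clamp held at -80 mV, with 150 ms steps to 30 mV once per minute and stabilization for >6 min. Test agent was perfused at one fixed concentration per cell for 6 min. The first pulse gave closed-channel block and the next gave open-channel block. Peak outward current was compared with predrug current as percent blocked. IC50 was fitted from n > 9 data points.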

Data set [4] in a line: Partition coefficient (logP) (HPLC). The class given is physicochemical. The following applies: octanol/water.
Data set [5] in a line: Acid dissociation constant was determined. The class given is ADME.
The species entered for data set [6] is Cavia porcellus. Kind of data set: Inhibition of [3H]dofetilide binding to cardiac potassium (K+) channels at 400 nM.
The species named for data set [7] is Cavia porcellus. Kind of data set: Inhibition of [3H]dofetilide binding to guinea pig cardiac myocytes potassium (K+) channels at 400 nM.

Some results are limits rather than exact numbers.

35 compounds from ChEMBL document CHEMBL1128377, “Novel inhibitors of potassium ion channels on human T lymphocytes” (J Med Chem, 1995) can be followed below.

T1 sequence (P22001 whole entry): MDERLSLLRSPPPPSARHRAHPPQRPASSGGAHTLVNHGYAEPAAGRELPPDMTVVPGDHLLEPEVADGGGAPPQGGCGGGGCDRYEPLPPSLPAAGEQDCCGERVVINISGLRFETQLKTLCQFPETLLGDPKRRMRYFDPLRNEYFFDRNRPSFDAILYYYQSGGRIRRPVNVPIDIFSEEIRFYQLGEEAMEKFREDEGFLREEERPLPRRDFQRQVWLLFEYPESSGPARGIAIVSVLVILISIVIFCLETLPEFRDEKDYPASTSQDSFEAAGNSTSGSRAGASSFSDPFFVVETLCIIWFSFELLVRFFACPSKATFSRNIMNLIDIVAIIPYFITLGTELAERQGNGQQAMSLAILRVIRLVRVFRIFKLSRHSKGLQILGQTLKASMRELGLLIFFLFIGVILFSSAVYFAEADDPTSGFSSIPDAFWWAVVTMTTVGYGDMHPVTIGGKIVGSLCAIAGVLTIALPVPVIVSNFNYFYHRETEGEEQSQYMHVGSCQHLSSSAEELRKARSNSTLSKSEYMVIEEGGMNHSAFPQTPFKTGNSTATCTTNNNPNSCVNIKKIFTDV

Regarding `CCN(CC)CC/N=c1\ccn(Cc2ccccc2Cl)c2cc(Cl)ccc12`, the IC50 in data set [1] came to 57 nM.
`CCCCCC/N=c1\ccn(Cc2ccccc2)c2c(OC)cccc12` registered an IC50 in data set [1] of 210 nM.
`CC(C)CCCC(C)/N=c1\ccn(Cc2ccccc2)c2cc(Cl)ccc12` (stereo not given): the IC50 amounted to 817 nM in data set [2], 1680 nM in data set [3] and 175 nM in data set [1].
Take `CCCCCCNc1cc[n+](-c2ccccc2)c2c(-c3ccccc3)cccc12`: in data set [4], the logP is 3.89. In addition, the pKa in data set [5] was found to be 9.58. The compound further registered an IC50 in data set [2] of 930 nM.
Consider `Clc1ccc(/N=c2\ccn(Cc3ccccc3Cl)c3cc(Cl)ccc23)c(Cl)c1`, for which the IC50 in data set [2] was greater than 30000 nM; in data set [3], greater than 10000 nM; in data set [1], greater than 30000 nM.
Turning to `CCCCC/N=c1\ccn(Cc2ccc(Cl)cc2)c2cc(C(F)(F)F)ccc12`, the IC50 turned out to be 239 nM in data set [2] and 90 nM in data set [1].
In data set [2], `O=C(O)CC/N=c1\ccn(Cc2ccccc2Cl)c2cc(Cl)ccc12` had an IC50 greater than 10000 nM.
For the compound `CCCCCC/N=c1\ccn(Cc2ccc(OC)cc2)c2cc(Cl)ccc12`, the figures for the IC50 in data set [2] and in data set [3] were 88 nM and 329 nM, respectively.
As for `CNCCC/N=c1\ccn(Cc2cccc(Cl)c2)c2cc(Cl)ccc12`, in data set [2], the IC50 is greater than 30000 nM.
As for `CCCCCC/N=c1\ccn(Cc2ccccc2Cl)c2cc(Cl)ccc12`, the values for the IC50 in data set [2], in data set [3] and in data set [1] were 190 nM, 216 nM and 780 nM, respectively.
As for `CCCCC/N=c1\ccn(Cc2ccccc2)c2cc(Cl)ccc12`, the IC50 in data set [3] is 250 nM; in data set [1] it was 1300 nM.
For `CCCCCCC/N=c1\ccn(Cc2ccccc2)c2cc(Cl)ccc12`, the results for the IC50 in data set [2], in data set [3] and in data set [1] were 117 nM, 249 nM and 2500 nM, respectively.
The compound `N=c1ccn(Cc2ccccc2)c2cc(Cl)ccc12` registered an IC50 in data set [2] greater than 8000 nM.
As to `CCCCCCNc1cc[n+](C)c2c(-c3ccccc3)cccc12`, the results for the IC50 in data set [2], in data set [3] and in data set [1] were 240 nM, 602 nM and 223 nM, respectively.
Take `Clc1ccc(C/N=c2\ccn(Cc3ccccc3Cl)c3cc(Cl)ccc23)c(Cl)c1`: the results for the IC50 in data set [2], in data set [3] and in data set [1] were 550 nM, 259 nM and 2380 nM, respectively.
In the case of `CCCC/N=c1\ccn(Cc2ccccc2)c2cc(Cl)ccc12`, the IC50 amounted to 198 nM in data set [2] and 2620 nM in data set [3]. For the same compound, the inhibition in data set [6] was 24%.
With `CCCCC/N=c1\ccn(Cc2ccc(Cl)cc2)c2c(F)cccc12`, the IC50 in data set [1] stood at 310 nM.
Consider `CCCCCC/N=c1\ccn(Cc2ccccc2)c2ccccc12`, for which the IC50 is 164 nM in data set [2] and 1050 nM in data set [3].
In turn, `CCCCCC/N=c1\ccn(Cc2ccccc2)c2cc(Cl)ccc12` registered a pKa in data set [5] of 11.5. For the same compound, the IC50 came out at 32 nM in data set [2], 335 nM in data set [3] and 820 nM in data set [1].
`CC(C)C/N=c1\ccn(Cc2ccccc2)c2cc(Cl)ccc12`: the IC50 in data set [2] stood at 206 nM; in data set [1] it was 2000 nM.
For the compound `CCCCC/N=c1\ccn(C2CCc3ccccc32)c2cc(Cl)ccc12` (stereo not given), the IC50 in data set [2] is 2300 nM; in data set [1] it was 870 nM.
In the case of `CCCCCC/N=c1\ccn(Cc2ccccc2)c2ccc(OC)cc12`, the IC50 in data set [2] was 47 nM; in data set [3] it was 267 nM; in data set [1], 680 nM.
For `CCCCC/N=c1\ccn(Cc2ccc(Cl)cc2)c2ccc(OC)cc12`, the IC50 in data set [1] was 1990 nM.
`CCCCC/N=c1\ccn(Cc2ccc(Cl)cc2)c2ccc(C(F)(F)F)cc12`: the values for the IC50 in data set [2], in data set [3] and in data set [1] were 340 nM, 213 nM and 140 nM, respectively.
In turn, `CCCCCCOc1ccc(Cc2ccccc2)c2ccccc12` had an IC50 in data set [2] greater than 5000 nM.
As to `CCCCCC/N=c1\ccn(Cc2ccc(Cl)c(Cl)c2)c2cc(Cl)ccc12`, in data set [4], the logP came out at 4.64. The compound further showed a pKa in data set [5] of 11.5. In addition, the IC50 in data set [2] was 310 nM; in data set [3], 231 nM; in data set [1], greater than 3500 nM.
For the compound `Clc1ccc2/c(=N/C34CC5CC(CC(C5)C3)C4)ccn(Cc3ccccc3)c2c1`, the results for the IC50 in data set [2] and in data set [1] were 1170 nM and 157 nM, respectively.
Take `CCCCCC/N=c1\ccn(Cc2ccc(Cl)cc2)c2cc(Cl)ccc12`: the IC50 in data set [2] came out at 100 nM; in data set [1], 3230 nM.
`CCCC/N=c1\ccn(CCCc2ccccc2)c2cc(Cl)ccc12` gave a logP in data set [4] of 3.82. Moreover, the pKa in data set [5] is 11.4. The same compound came in with an IC50 in data set [2] of 471 nM.
Take `CCCCCCCC/N=c1\ccn(Cc2ccccc2)c2cc(Cl)ccc12`: the results for the IC50 in data set [2], in data set [3] and in data set [1] were 280 nM, 351 nM and 2400 nM, respectively.
In data set [4], `CCCCCCNc1cc[n+](-c2ccccc2)c2c(-c3ccccc3)cc(OC)cc12` showed a logP of 3.73. Also, the IC50 in data set [2] worked out at 240 nM.
Compound `C/N=c1\ccn(Cc2ccccc2)c2cc(Cl)ccc12` returned an IC50 in data set [2] greater than 5000 nM. In data set [7], this compound registered an inhibition of 24%.
For `CCCCCCOc1cc[n+](Cc2ccccc2)c2cc(Cl)ccc12`, in data set [4], the logP is 3.62. This compound also came in with a pKa in data set [5] of 11.2. In data set [2], the half-inhibitory concentration (IC50) is 828 nM.
On to `CCC/N=c1\ccn(Cc2ccccc2)c2cc(Cl)ccc12`, for which the IC50 in data set [2] is 544 nM; in data set [3] it was 3160 nM.
With `C[N+](C)(C)CCC/N=c1\ccn(Cc2ccccc2Cl)c2cc(Cl)ccc12`, the IC50 in data set [2] is greater than 30000 nM; in data set [3], greater than 10000 nM.

Usually IC50 stands for the concentration at which inhibition is half-maximal. The low end stands for greater potency, the high end for weaker potency. As usually defined, the logP is the decadic logarithm of the partition coefficient of the neutral form, usually between octanol and water. Read a low logP as lower lipophilicity. As a reminder, the pKa is the negative logarithm of the acid dissociation constant. Lower therefore signals a group that gives up its proton readily. The inhibition is the share of the control response that was lost under treatment. A lower inhibition goes with a weak effect.
